Assay results: ChEMBL document CHEMBL1134791, “2- and 3-substituted 1,4-naphthoquinone derivatives as subversive substrates of trypanothione reductase and lipoamide dehydrogenase from Trypanosoma cruzi: synthesis and correlation between redox cycling activities and in vitro cytotoxicity” (J Med Chem, 2001)

How the values were obtained:
Trypanothione reductase = Trypanothione reductase (Trypanosoma cruzi, UniProt P28593); assay: Inhibitory activity against Trypanosoma cruzi trypanothione disulfide reductase, assay in presence of 57 uM T(S)2.
Trypanothione reductase, sequence (P28593 whole entry): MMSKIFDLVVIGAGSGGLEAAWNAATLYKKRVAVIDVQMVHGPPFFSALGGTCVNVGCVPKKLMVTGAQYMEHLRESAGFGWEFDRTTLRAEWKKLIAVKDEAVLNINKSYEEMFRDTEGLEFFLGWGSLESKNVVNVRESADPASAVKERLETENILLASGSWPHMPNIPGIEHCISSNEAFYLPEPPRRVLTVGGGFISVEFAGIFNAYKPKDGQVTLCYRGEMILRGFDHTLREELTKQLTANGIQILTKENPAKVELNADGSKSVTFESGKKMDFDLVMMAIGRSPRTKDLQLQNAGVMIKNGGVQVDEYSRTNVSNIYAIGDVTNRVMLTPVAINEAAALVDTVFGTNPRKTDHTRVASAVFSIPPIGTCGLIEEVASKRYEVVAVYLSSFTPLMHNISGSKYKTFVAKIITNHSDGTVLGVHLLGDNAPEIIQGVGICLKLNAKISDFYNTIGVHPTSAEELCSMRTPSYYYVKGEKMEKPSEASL
Outline: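 Assay contained 250 µM NADPH, 57 µM T(S)₂, inhibitor at 0.3–50 µM and 1% DMSO final. Started with enzyme; NADPH loss followed at 340 nm. IC50 in duplicate.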

Trypanosoma brucei [1] = assay: In vitro antiparasitic activity against Trypanosoma brucei was tested by sigmoidal regression analysis; type: functional; details: read-out: ED50 (the source's name)
Outline: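 T. b. brucei S427 bloodstream trypomastigotes at 2 × 10⁵/mL in HMI-18 medium, in triplicate, with a 3-fold dilution series starting at 30 µM. Incubated 3 days at 37 °C in 5% CO₂. Pentamidine served as positive control. Viability read by tetrazolium colorimetric assay on day 3. ED50 by sigmoidal regression.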

[2] = Compound dose toxic against macrophages of Trypanosoma cruzi; type: ADME
Outline: (§1)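 Starch-induced peritoneal macrophages from female CD1 mice, 4 × 10⁵/mL in RPMI-1640, infected 5:1 with T. cruzi Y-strain trypomastigotes from MDCK overlay. Drug in 3-fold dilution series, quadruplicate, 3 days. Slides methanol-fixed and Giemsa-stained.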

[3] = Compound dose toxic against mouse peritoneal macrophages infected with Leishmania donovani; type: ADME
Outline: (§2)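 Starch-induced peritoneal macrophages from female CD1 mice, 4 × 10⁵/mL in RPMI-1640, infected with L. donovani (MHOM/ET/67/L82) amastigotes from hamster spleen. Drug in 3-fold dilution series, quadruplicate, 5 days. Giemsa-stained slides.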

[4] = Compound dose toxic against mouse peritoneal macrophages infected with Leishmania donovani (100 % inhibition); type: ADME; outline: as §2
[5] = Compound dose toxic against macrophages of Trypanosoma cruzi (100 % inhibition); type: ADME; outline: as §1
[6] = Compound dose toxic against mouse peritoneal macrophages infected with Leishmania donovani (100% inhibition); type: ADME; outline: as §2
[7] = Compound dose toxic against macrophages of Trypanosoma cruzi (100% inhibition); type: ADME; outline: as §1
Trypanosoma cruzi = assay: In vitro antiparasitic activity against Trypanosoma cruzi was tested by sigmoidal regression analysis; type: functional; details: read-out: ED50 (the source's name)
Outline: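 Mouse peritoneal macrophages (female CD1, starch-elicited, harvested 24 h) infected with L. donovani amastigotes (strain MHOM/ET/67/L82, hamster spleen) or T. cruzi Y-strain trypomastigotes (5:1, from MDCK overlay). Infected cells exposed to a 3-fold dilution series in quadruplicate for 5 days (L. donovani) or 3 days (T. cruzi). Giemsa-stained slides scored for % macrophages cleared of amastigotes versus untreated cultures. ED50 by sigmoidal regression.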

Trypanosoma brucei [8] = assay: In vitro antiparasitic activity against Trypanosoma brucei was tested by sigmoidal regression analysis; details: read-out: ED50 (the source's name)

SMILES	IC50 (Trypanothione reductase) [µM]	EC50 (Trypanosoma brucei [1]) [µM]	Toxic dose [2] [µM]	Toxic dose [3] [µM]	further results
CC1=C(NCCCN2CCN(CCCN)CC2)C(=O)c2c(O)cccc2C1=O	39	> 3	3	30	–
CN1CCN(C(=O)CCCCCC2=C(CCCCCC(=O)N3CCN(C)CC3)C(=O)c3c(O)cccc3C2=O)CC1	2.9	13.1	3	3	–
CC1=C(NCCCN2CCN(CCCNC3=C(C)C(=O)c4ccccc4C3=O)CC2)C(=O)c2ccccc2C1=O	10	> 12.5	30	–	–
CC1=C(CCC(=O)NCCCN2CCN(C)CC2)C(=O)c2c(O)cccc2C1=O	16	> 10	10	–	–
CC1=CC(=O)c2c(O)cccc2C1=O [PLUMBAGIN]	–	1.5	–	–	Toxic dose [4]: 3 µM; Toxic dose [5]: 10 µM
CC1=C(O)c2cccc(O)c2C(=O)/C1=N\CCCN1CCN(C)CC1	> 57	> 12.5	–	–	Toxic dose [6]: 30 µM; Toxic dose [7]: 10 µM
CN1CCN(CCCNC(=O)CCCCCC2=C(CCCCCC(=O)NCCCN3CCN(C)CC3)C(=O)c3c(O)cccc3C2=O)CC1	0.8	10.1	30	10	–
CC1=C(NCCCNCCCCNCCCN)C(=O)c2c(O)cccc2C1=O	28	> 30	1	–	–
CC1=C(CCC(=O)NCCCN2CCN(CCCNC(=O)CCC3=C(C)C(=O)c4cccc(O)c4C3=O)CC2)C(=O)c2c(O)cccc2C1=O	2.6	–	–	–	EC50 (Trypanosoma cruzi): 44 µM; EC50 (Trypanosoma brucei [8]): 30.3 µM
CC1=C(NCCCNCCCN)C(=O)c2c(O)cccc2C1=O	57	> 12.5	1	–	–
CC1=C(NCCCNCCC/N=C2/C(=O)c3ccccc3C(O)=C2C)C(=O)c2ccccc2C1=O	9	> 12.5	10	–	–
CC1=CC(=O)c2ccccc2C1=O [MENADIONE]	–	–	10	30	–
CC1=C(NCCCNCCCCNCCCN)C(=O)c2ccccc2C1=O	28	30	1	30	–
CC1=C(NCCCNCCCCNCCCNC2=C(C)C(=O)c3ccccc3C2=O)C(=O)c2ccccc2C1=O	6.5	> 1	1	30	–
CC1=C(NCCCCN)C(=O)c2ccccc2C1=O	> 57	> 12.5	3	–	–
CN1CCN(C(=O)CCCCC2=C(CCCCC(=O)N3CCN(C)CC3)C(=O)c3c(O)cccc3C2=O)CC1	5.9	> 56	10	3	–
CC1=C(CCC(=O)O)C(=O)c2c(O)cccc2C1=O	> 50	> 11	–	–	EC50 (Trypanosoma cruzi): 46 µM
CC1=C(CCCC(=O)NCCCN2CCN(CCCNC(=O)CCCC3=C(C)C(=O)c4cccc(O)c4C3=O)CC2)C(=O)c2c(O)cccc2C1=O	2.3	3.4	–	–	EC50 (Trypanosoma cruzi): 28 µM
CC1=C(CCC(=O)NCCCN2CCN(C)CC2)C(=O)c2ccccc2C1=O	38	> 10	30	–	–
